High-throughput results: PubChem, several laboratories
NS3 helicase inh: inhibitors of HCV NS3 helicase, primary screen, biochemical, Cy5 molecular beacon fluorescence; Hepatitis C virus NS3 helicase; actives 0.56% (n = 290,000); inhibition, % at 10.9 µM; NS3 helicase DNA unwinding;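 active = inhibition above the mean of all tested compounds plus 3 SD, set per campaign, cut at about 35% in these data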;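 also: 0% = DMSO wells and 100% = thioflavine S control wells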
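assay system = NS3 helicase fragment of HCV | buffer or medium = MOPS pH 6.5, MgCl2, DTT, Tween20, BSA | timing = 60 min unwinding reaction at 25 °C after ATP addition | signal = Cy5 beacon fluorescence read at start and 1 h | read-out basis = % inhibition of unwinding | control set = low DMSO, high thioflavine S at 110 µM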
core dimer inh: inhibitors of HCV core protein dimerization, primary screen, biochemical, TR-FRET, high-throughput. actives 0.33% (n = 300,000). TR-FRET GST/Flag-core106 dimerization, 1536-well. AID 1899, 2009. inhibition, % at 5 µM;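 active = inhibition above the mean of all tested compounds plus 3 SD, set per screening campaign, cut at about 45% in these data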
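Material: GST/Flag-tagged HCV core106 proteins. Incubation: 4 h, 22.5 °C incubation. Read-out basis: inhibition (%) from 671 over 617 nm ratio. Measured by: TR-FRET, excitation 340 nm, emission 617 and 671 nm.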
Tb MetRS inh: T. brucei MetRS inhibitors, primary screen, biochemical, luminescence; methionyl-tRNA synthetase (Trypanosoma brucei brucei); purified T. brucei MetRS, ATP depletion, Kinase-Glo luminescence; inhibition, % at 11.9 µM; actives 0.4% (n = 360,000); AID 624268, 2012;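 active = inhibition above a per-plate cutoff of the control wells' mean inhibition plus 3 SD, cut at about 5.5% in these data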;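 also: 0% = DMSO wells median and 100% = median of wells with control inhibitor compound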
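Material: parasite MetRS enzyme / Replication: singlicate, one well per compound / Signal: luminescence of leftover ATP / Schedule: 2 h aminoacylation at 25 °C after 15 min preincubation / Medium: HEPES-MgCl2-KCl buffer plus DTT, spermine, BSA, pyrophosphatase / Doses: 11.9 µM single point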
Lipid droplet: inhibitors of hepatocyte lipid droplet formation, primary screen, imaging, high-throughput imaging, BODIPY stain. actives 0.4% (n = 240,000). inhibition, % at 6.5 µM. AML12 mouse hepatocytes, oleate lipid droplets. AID 1656, 2009;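 active = lipid droplet intensity inhibited by at least 50%, with more than 500 cells counted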
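Test system: AML12 hepatocytes (mouse); reagent: oleate loading, 100 µM; dosing: one dose, 6.5 µM compound; incubation: overnight exposure; signal: fluorescence imaging, 20x objective, two fields per well; read-out basis: % inhibition of corrected integrated BODIPY droplet signal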
* = called active by the depositor; x = not tested or not shown. In the library only some 1.3% were active in any assay of this set; here they are far more common.

SMILES	NS3 helicase inh	core dimer inh	Tb MetRS inh	Lipid droplet
COc1ccc(C(=O)Nc2oc(-c3ccccc3)c(-c3ccccc3)c2C#N)cc1	-3	47*	-1	x
CC(=O)c1nn(-c2cccc(Br)c2)cc1C(=O)c1ccco1	8	3	-1	-28
CN(CC(=O)OCC(=O)NC1CCCC1)S(=O)(=O)c1ccc(Cl)cc1	x	x	0	x
CC1CCCN(C2=C(NS(=O)(=O)c3ccc(Cl)cc3)C(=O)c3ccccc3C2=O)C1 (stereo not drawn)	-8	-7	-1	57*
O=C(CSc1nnc(-c2ccco2)c(-c2ccco2)n1)Nc1ccccc1	24	51*	0	x
OC[C@@H]1CN(Cc2ccccc2)C[C@H](n2cnc3c(N4CCOCC4)ncnc32)O1	x	x	0	x
CN(CC(=O)Nc1cccc(F)c1)C(=O)c1cccc(-n2cccc2)c1	x	64*	0	x
Cc1cc(-c2csc(NC(=O)c3ccc(C#N)cc3)n2)c(C)n1Cc1ccccc1	33	52*	1	-25
N=c1c(C(=O)NCc2ccco2)cc2c(=O)n3ccccc3nc2n1Cc1ccccc1	11	65*	-1	-4
Cc1cc(C)n2nc(C(=O)Nc3ccc4c(c3)OCO4)nc2n1	1	47*	-2	-2
CCOC(=O)c1ccc(NC(=O)CC2C(=O)N(c3ccc(F)cc3)C(=O)N2CCC(C)C)cc1 (stereo not drawn)	-13	2	0	-4
Nc1ccc2c(c1)C/C(=C/c1ccco1)C2=O	33	94*	0	12
c1cn2c(-c3ccc(N4CCOCC4)cc3)cncc2n1	x	x	0	x
Oc1ccc(C=Nc2ccc3ncccc3c2)c(O)c1	0	63*	x	x
O=C(Nc1ccc(Cl)cc1)[C@@H]1[C@@H]2C(=O)N(c3ccc4ccccc4c3)C(=O)[C@@H]2[C@H]2C=CC=NN21	9	60*	-1	12
O=C(CSc1nc(O)cc(=O)n1-c1ccccc1)NC1CCCCC1	6	0	0	-4
CC(=O)c1cccc(S(=O)(=O)N2CCN(c3nc4cc(C)cc(C)c4cc3C#N)CC2)c1	0	70*	0	x
CC(C)(C)OC(=O)C[C@H]1C/C=C\C[C@@H](CC(=O)N[C@@H](CO)Cc2ccccc2)C(=O)N2CCC[C@@H]2COC1=O	x	x	0	x
O=C(O)C1Nc2c(Cl)cc(Cl)cc2C2C=CCC12 (stereo not drawn)	9	33	-1	13
CN(CC(=O)Nc1ccccc1Cl)C(=O)COC(=O)/C=C/c1cccc(C(F)(F)F)c1	x	x	0	x
CCCOc1ccc(-c2c(=O)n(O)c3ccccc3[n+]2[O-])cc1	-3	6	0	-3
COc1ccc(/C=C(\NC(=O)c2cccs2)C(=O)NN)cc1OC	9	x	0	8
N#Cc1cccc(-c2csc(C(O)c3ccc(F)cc3)n2)c1 (stereo not drawn)	x	x	0	x
O=C1C=C(c2ccccc2)CC(c2cccs2)C1n1cnc([N+](=O)[O-])c1 (stereo not drawn)	12	47*	-1	x
COc1cccc(OCc2cc(/C=N/NC(=O)c3ccn[nH]3)ccc2OC)c1	4	48*	0	x
SMILES	NS3 helicase inh	core dimer inh	Tb MetRS inh	Lipid droplet
CC1CCCCc2nc3c(c(=O)n21)CCCC3 (stereo not drawn)	x	x	0	x
C=CCNCCCCOc1ccc(Br)cc1C	-16	-9	4	4
Nc1nc2ncccn2c1-c1ccc(F)c(F)c1	x	x	0	x
COc1ccc(C2Nc3ccccc3C(=O)N2Cc2ccco2)cc1COc1ccccc1F (stereo not drawn)	4	46*	0	-17
C=CCn1c(SCC(=O)Nc2sc3c(c2C#N)CCC3)nnc1C1COc2ccccc2O1 (stereo not drawn)	9	47*	-1	20
COC(=O)Cc1cn(-c2ncc(C(F)(F)F)cc2Cl)c2ccccc12	0	-1	-2	-9
CC1CCCCN1C(=O)CN1CCC(c2nc3ccc(Cl)cc3[nH]2)CC1 (stereo not drawn)	-4	-1	3	7
CC(C)c1ccc(/C=C(\c2nc3ccccc3[nH]2)S(=O)(=O)c2ccccc2)cc1	-11	12	-1	54*
O=S1(=O)c2ccccc2N=NN1Cc1cc(Cl)cc(Cl)c1	13	46*	x	1
COC(=O)c1ccc(-n2cncn2)c(F)c1	3	-3	0	x
N=c1c(C(=O)NCc2ccco2)cc2c(=O)n3ccccc3nc2n1Cc1ccc(Cl)cc1	25	67*	2	x
CC(C)C(C(=O)NCc1ccccc1)N1CCN(c2ccccc2F)CC1 (stereo not drawn)	x	x	0	x
Cc1sc2ncnc(SCC(=O)NC(=O)NCc3ccco3)c2c1C	11	50*	0	x
Cc1ccc2nc(SCC(=O)Nc3cccc([N+](=O)[O-])c3)[nH]c2c1	-2	2	72*	x
CCN(CC)c1ccc(CC(=O)NC(C)Cc2ccccc2)cc1 (stereo not drawn)	0	-7	0	x
CCOc1ccc(NC(=O)CN(c2ccc([N+](=O)[O-])cc2)S(=O)(=O)c2ccccc2)cc1	-5	10	1	-42
Cc1nc2nc(SCC(=O)C(C)(C)C)[nH]c2cc1Br	0	-1	0	x
Cc1ccc(-c2csc(C3=C(O)CN(NC(=O)c4ccc([N+](=O)[O-])cc4)C3=N)n2)cc1	5	48*	-1	1
COCCNC(=O)c1cnn2c1NC(c1ccco1)CC2C(F)(F)F (stereo not drawn)	-1	-9	-1	-7
CCN(C(=O)CSc1nc2ccc([N+](=O)[O-])cc2s1)c1c(N)n(Cc2ccccc2)c(=O)[nH]c1=O	x	x	0	x
CC1(C(=O)NS(=O)(=O)c2ccccc2Cl)CCN1C(=O)Cc1ccc(Cl)cc1Cl (stereo not drawn)	x	x	0	x
Cc1ccccc1-n1ccnc1SCC(=O)Nc1cccc(S(=O)(=O)NC2=NCCC2)c1	x	x	0	x
CCn1c(O)c(N=NC(=O)CNc2cccc(C)c2)c2ccccc21	-5	12	0	-4
CC(C)C[C@H]1CN(CCCC[C@@H]2CNC(=O)C(=O)N2Cc2ccccc2)C(=O)C(=O)N1Cc1ccccc1	x	x	0	x
CCn1c(=O)c2sccc2n(Cc2cccc(C)c2)c1=O	6	-17	0	x
O=C(CN1C(=O)/C(=C/c2ccccc2)SC1=S)Nc1ncc(Cc2ccccc2)s1	9	54*	0	4
Cc1ccc(Nc2nc(=O)c3cc([N+](=O)[O-])ccc3s2)cc1	4	48*	0	0
CCCCCCCCCCCCCCCC[n+]1cccc2ccccc21	-72	-11	-1	-38
